ChEMBL document CHEMBL2146359, “HCV NS5A replication complex inhibitors. Part 2: investigation of stilbene prolinamides” (Bioorg Med Chem Lett, 2012)

What was measured:
[1] = system: Bovine viral diarrhea virus 1; assay: Antiviral activity against BVDV1; format: functional, organism-based; conditions: Bovine viral diarrhea virus isolates and strains
[2] = Cytotoxicity against human HuH7 cells after 72 hrs by Alamar Blue assay; format: cell-based; conditions: Huh-7 cells
Hepatitis C virus = assay: Antiviral activity against HCV genotype 1b infected in human Huh7 cells assessed as inhibition of viral replication by FRET assay; format: functional, organism-based, Hepacivirus hominis; conditions: Huh-7
Outline: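 Replicon potency values are the means of at least two experiments.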

`O=C(Nc1ccc(/C=C/c2ccc(NC(=O)[C@@H]3CCCN3C(=O)Cc3ccccc3)cc2)cc1)[C@@H]1CCCN1C(=O)Cc1ccccc1` gave an EC50 [1] greater than 10 µM and a CC50 at 72 h [2] greater than 10 µM.
`C[C@@H](C(=O)N1CCC[C@H]1C(=O)Nc1ccc(/C=C/c2ccc(NC(=O)[C@@H]3CCCN3C(=O)[C@H](C)c3ccccc3)cc2)cc1)c1ccccc1` gave an EC50 (Hepatitis C virus) of less than 0.005 µM, an EC50 [1] greater than 10 µM and a CC50 at 72 h [2] greater than 10 µM.
`O=C(Nc1ccc(/C=C/c2ccc(NC(=O)[C@@H]3C4CC4CN3C(=O)OCc3ccccc3)cc2)cc1)[C@@H]1C2CC2CN1C(=O)OCc1ccccc1` (stereo partly drawn) showed an EC50 (Hepatitis C virus) of 0.089 µM, an EC50 [1] greater than 10 µM and a CC50 at 72 h [2] greater than 10 µM.
Work on `O=C(Nc1ccc(/C=C/c2ccc(NC(=O)[C@@H]3CCCN3C(=O)Cc3ccccc3)cc2)cc1)[C@@H]1CCCN1` yielded an EC50 (Hepatitis C virus) of 1.39 µM, an EC50 [1] greater than 10 µM and a CC50 at 72 h [2] greater than 10 µM.
`CC(=O)Nc1ccc(/C=C/c2ccc(NC(=O)[C@@H]3CCCN3C(=O)Cc3ccccc3)cc2)cc1` gave an EC50 (Hepatitis C virus) of 1.64 µM, an EC50 [1] greater than 10 µM and a CC50 at 72 h [2] greater than 10 µM.
For `Nc1ccc(/C=C/c2ccc(NC(=O)[C@@H]3CCCN3C(=O)Cc3ccccc3)cc2)cc1`, the EC50 (Hepatitis C virus) was greater than 10 µM, the EC50 [1] was greater than 10 µM and the CC50 at 72 h [2] was greater than 10 µM.
With `C[C@H](NC(=O)Cc1ccccc1)C(=O)Nc1ccc(/C=C/c2ccc(NC(=O)[C@@H]3CCCN3C(=O)Cc3ccccc3)cc2)cc1` the EC50 (Hepatitis C virus) was 0.00257 µM, the EC50 [1] was greater than 10 µM and the CC50 at 72 h [2] was greater than 10 µM.
For `CC(=O)N[C@@H](C)C(=O)Nc1ccc(/C=C/c2ccc(NC(=O)[C@@H]3CCCN3C(=O)Cc3ccccc3)cc2)cc1`, the EC50 (Hepatitis C virus) was 0.153 µM, the EC50 [1] was greater than 10 µM and the CC50 at 72 h [2] was greater than 10 µM.
Work on `O=C(Cc1ccccc1)NCC(=O)Nc1ccc(/C=C/c2ccc(NC(=O)[C@@H]3CCCN3C(=O)Cc3ccccc3)cc2)cc1` yielded an EC50 (Hepatitis C virus) of 0.768 µM, an EC50 [1] greater than 10 µM and a CC50 at 72 h [2] greater than 10 µM.
`C[C@H](NC(=O)OCc1ccccc1)C(=O)Nc1ccc(/C=C/c2ccc(NC(=O)[C@H](C)NC(=O)OCc3ccccc3)cc2)cc1` gave an EC50 (Hepatitis C virus) of 3.21 µM, an EC50 [1] greater than 10 µM and a CC50 at 72 h [2] greater than 10 µM.
Compound `C[C@@H](C(=O)Nc1ccc(/C=C/c2ccc(NC(=O)[C@H](C)N(C)C(=O)OCc3ccccc3)cc2)cc1)N(C)C(=O)OCc1ccccc1` has an EC50 (Hepatitis C virus) of 0.0731 µM, an EC50 [1] greater than 10 µM and a CC50 at 72 h [2] greater than 10 µM.
`O=C(Nc1ccc(/C=C/c2ccc(NC(=O)[C@@H]3CCN3C(=O)OCc3ccccc3)cc2)cc1)[C@@H]1CCN1C(=O)OCc1ccccc1` gave an EC50 (Hepatitis C virus) of 0.058 µM, an EC50 [1] greater than 10 µM and a CC50 at 72 h [2] greater than 10 µM.
`O=C(Nc1ccc(/C=C/c2ccc(NC(=O)[C@@H]3CCCCN3C(=O)OCc3ccccc3)cc2)cc1)[C@@H]1CCCCN1C(=O)OCc1ccccc1` showed an EC50 (Hepatitis C virus) of 0.0627 µM, an EC50 [1] greater than 10 µM and a CC50 at 72 h [2] greater than 10 µM.
Work on `O=C(Nc1ccc(/C=C/c2ccc(NC(=O)[C@@H]3Cc4ccccc4N3C(=O)OCc3ccccc3)cc2)cc1)[C@@H]1Cc2ccccc2N1C(=O)OCc1ccccc1` yielded an EC50 (Hepatitis C virus) of 0.0669 µM, an EC50 [1] greater than 10 µM and a CC50 at 72 h [2] greater than 10 µM.
With `O=C(Nc1ccc(/C=C/c2ccc(NC(=O)[C@@H]3[C@H]4CCC[C@H]4CN3C(=O)OCc3ccccc3)cc2)cc1)[C@@H]1[C@H]2CCC[C@H]2CN1C(=O)OCc1ccccc1` the EC50 (Hepatitis C virus) was 0.12 µM, the EC50 [1] was greater than 10 µM and the CC50 at 72 h [2] was greater than 10 µM.
Compound `O=C(Nc1ccc(/C=C/c2ccc(NC(=O)[C@@H]3COCN3C(=O)OCc3ccccc3)cc2)cc1)[C@@H]1COCN1C(=O)OCc1ccccc1` has an EC50 (Hepatitis C virus) of 0.00614 µM, an EC50 [1] greater than 10 µM and a CC50 at 72 h [2] greater than 10 µM.
In the case of `O=C(Nc1ccc(/C=C/c2ccc(NC(=O)[C@@H]3C[C@H](O)CN3C(=O)OCc3ccccc3)cc2)cc1)[C@@H]1C[C@H](O)CN1C(=O)OCc1ccccc1`, the EC50 (Hepatitis C virus) is reported as 0.0115 µM, the EC50 [1] is reported as greater than 10 µM and the CC50 at 72 h [2] is reported as greater than 10 µM.
`CO[C@@H]1C[C@@H](C(=O)Nc2ccc(/C=C/c3ccc(NC(=O)[C@@H]4C[C@@H](OC)CN4C(=O)OCc4ccccc4)cc3)cc2)N(C(=O)OCc2ccccc2)C1` gave an EC50 (Hepatitis C virus) of less than 0.005 µM, an EC50 [1] greater than 10 µM and a CC50 at 72 h [2] greater than 10 µM.
Work on `CCO[C@@H]1C[C@@H](C(=O)Nc2ccc(/C=C/c3ccc(NC(=O)[C@@H]4C[C@@H](OCC)CN4C(=O)OCc4ccccc4)cc3)cc2)N(C(=O)OCc2ccccc2)C1` yielded an EC50 (Hepatitis C virus) of 0.038 µM, an EC50 [1] greater than 10 µM and a CC50 at 72 h [2] greater than 10 µM.
`CO[C@H]1C[C@@H](C(=O)Nc2ccc(/C=C/c3ccc(NC(=O)[C@@H]4C[C@H](OC)CN4C(=O)OCc4ccccc4)cc3)cc2)N(C(=O)OCc2ccccc2)C1` gave an EC50 (Hepatitis C virus) of less than 0.005 µM, an EC50 [1] greater than 10 µM and a CC50 at 72 h [2] greater than 10 µM.
`CCO[C@H]1C[C@@H](C(=O)Nc2ccc(/C=C/c3ccc(NC(=O)[C@@H]4C[C@H](OCC)CN4C(=O)OCc4ccccc4)cc3)cc2)N(C(=O)OCc2ccccc2)C1` gave an EC50 (Hepatitis C virus) of 0.015 µM, an EC50 [1] greater than 10 µM and a CC50 at 72 h [2] greater than 10 µM.
Compound `CC(C)(C)O[C@H]1C[C@@H](C(=O)Nc2ccc(/C=C/c3ccc(NC(=O)[C@@H]4C[C@H](OC(C)(C)C)CN4C(=O)OCc4ccccc4)cc3)cc2)N(C(=O)OCc2ccccc2)C1` has an EC50 (Hepatitis C virus) of 0.35 µM, an EC50 [1] greater than 10 µM and a CC50 at 72 h [2] greater than 10 µM.
`CC(C)(C)NC(=O)O[C@@H]1C[C@@H](C(=O)Nc2ccc(/C=C/c3ccc(NC(=O)[C@@H]4C[C@@H](OC(=O)NC(C)(C)C)CN4C(=O)OCc4ccccc4)cc3)cc2)N(C(=O)OCc2ccccc2)C1` showed an EC50 (Hepatitis C virus) greater than 10 µM, an EC50 [1] greater than 10 µM and a CC50 at 72 h [2] greater than 10 µM.
Compound `N[C@H]1C[C@@H](C(=O)Nc2ccc(/C=C/c3ccc(NC(=O)[C@@H]4C[C@H](N)CN4C(=O)OCc4ccccc4)cc3)cc2)N(C(=O)OCc2ccccc2)C1` has an EC50 (Hepatitis C virus) of 1.29 µM, an EC50 [1] greater than 10 µM and a CC50 at 72 h [2] greater than 10 µM.
With `CN(C)[C@H]1C[C@@H](C(=O)Nc2ccc(/C=C/c3ccc(NC(=O)[C@@H]4C[C@H](N(C)C)CN4C(=O)OCc4ccccc4)cc3)cc2)N(C(=O)OCc2ccccc2)C1` the EC50 (Hepatitis C virus) was 0.01 µM, the EC50 [1] was greater than 10 µM and the CC50 at 72 h [2] was greater than 10 µM.
`C[C@H](C(=O)N1CCC[C@H]1C(=O)Nc1ccc(/C=C/c2ccc(NC(=O)[C@@H]3CCCN3C(=O)[C@@H](C)c3ccccc3)cc2)cc1)c1ccccc1` showed an EC50 (Hepatitis C virus) of 0.005 µM, an EC50 [1] greater than 10 µM and a CC50 at 72 h [2] greater than 10 µM.
`O=C(Nc1ccc(/C=C/c2ccc(NC(=O)[C@@H]3CCCN3C(=O)c3ccccc3)cc2)cc1)[C@@H]1CCCN1C(=O)c1ccccc1` gave an EC50 (Hepatitis C virus) of 0.102 µM, an EC50 [1] greater than 10 µM and a CC50 at 72 h [2] greater than 10 µM.
`CC(=O)N1CCC[C@H]1C(=O)Nc1ccc(/C=C/c2ccc(NC(=O)[C@@H]3CCCN3C(C)=O)cc2)cc1` showed an EC50 (Hepatitis C virus) of 2.38 µM, an EC50 [1] greater than 10 µM and a CC50 at 72 h [2] greater than 10 µM.
For `O=C(Nc1ccc(/C=C/c2ccc(NC(=O)[C@@H]3CCCN3C(=O)Cc3ccccn3)cc2)cc1)[C@@H]1CCCN1C(=O)Cc1ccccn1`, the EC50 (Hepatitis C virus) was 0.00222 µM, the EC50 [1] was greater than 10 µM and the CC50 at 72 h [2] was greater than 10 µM.
`O=C(Nc1ccc(/C=C/c2ccc(NC(=O)[C@@H]3CCCN3C(=O)Cc3ccncc3)cc2)cc1)[C@@H]1CCCN1C(=O)Cc1ccncc1` showed an EC50 (Hepatitis C virus) of 0.172 µM, an EC50 [1] greater than 10 µM and a CC50 at 72 h [2] greater than 10 µM.
For `O=C(Nc1ccc(/C=C/c2ccc(NC(=O)[C@@H]3CCCN3C(=O)Cc3cccs3)cc2)cc1)[C@@H]1CCCN1C(=O)Cc1cccs1`, the EC50 (Hepatitis C virus) was 0.00128 µM, the EC50 [1] was greater than 10 µM and the CC50 at 72 h [2] was greater than 10 µM.
Compound `Cn1cccc1CC(=O)N1CCC[C@H]1C(=O)Nc1ccc(/C=C/c2ccc(NC(=O)[C@@H]3CCCN3C(=O)Cc3cccn3C)cc2)cc1` has an EC50 (Hepatitis C virus) of 0.0102 µM, an EC50 [1] greater than 10 µM and a CC50 at 72 h [2] greater than 10 µM.
With `Cc1cc(CC(=O)N2CCC[C@H]2C(=O)Nc2ccc(/C=C/c3ccc(NC(=O)[C@@H]4CCCN4C(=O)Cc4cc(C)no4)cc3)cc2)on1` the EC50 (Hepatitis C virus) was 0.0762 µM, the EC50 [1] was greater than 10 µM and the CC50 at 72 h [2] was greater than 10 µM.
